In the library only some 4.7% were active in any assay of this set; here they are far more common.
Mdm2 MdmX PPI: inhibitors of human Mdm2-MdmX association, primary screen, cell-based, luminescence, split luciferase, SaOS-2, uHTS | Protein Mdm4 (Homo sapiens) + E3 ubiquitin-protein ligase Mdm2 (Homo sapiens), … | SaOS-2 split-luciferase Mdm2/MdmX complementation | inhibition, % at 8 µM | actives 3% (n = 330,000) | AID 485346, 2010;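 active = inhibition of at least 50% at 8 µM in the primary screen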
Target sequence (O15151 whole entry, looked up): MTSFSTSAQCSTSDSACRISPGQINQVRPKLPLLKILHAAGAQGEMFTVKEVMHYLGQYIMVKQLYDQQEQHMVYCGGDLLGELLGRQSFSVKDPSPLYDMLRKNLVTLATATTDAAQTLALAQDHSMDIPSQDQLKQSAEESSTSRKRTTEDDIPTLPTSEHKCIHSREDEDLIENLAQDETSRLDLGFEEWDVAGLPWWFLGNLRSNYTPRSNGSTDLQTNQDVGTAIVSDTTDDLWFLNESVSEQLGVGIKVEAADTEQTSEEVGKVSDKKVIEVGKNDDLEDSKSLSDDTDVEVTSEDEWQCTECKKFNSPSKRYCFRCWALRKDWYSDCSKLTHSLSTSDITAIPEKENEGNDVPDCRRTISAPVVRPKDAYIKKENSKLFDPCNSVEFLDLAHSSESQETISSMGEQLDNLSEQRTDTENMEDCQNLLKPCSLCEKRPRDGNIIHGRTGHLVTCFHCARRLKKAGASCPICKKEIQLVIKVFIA
Target sequence (Q00987 whole entry, looked up): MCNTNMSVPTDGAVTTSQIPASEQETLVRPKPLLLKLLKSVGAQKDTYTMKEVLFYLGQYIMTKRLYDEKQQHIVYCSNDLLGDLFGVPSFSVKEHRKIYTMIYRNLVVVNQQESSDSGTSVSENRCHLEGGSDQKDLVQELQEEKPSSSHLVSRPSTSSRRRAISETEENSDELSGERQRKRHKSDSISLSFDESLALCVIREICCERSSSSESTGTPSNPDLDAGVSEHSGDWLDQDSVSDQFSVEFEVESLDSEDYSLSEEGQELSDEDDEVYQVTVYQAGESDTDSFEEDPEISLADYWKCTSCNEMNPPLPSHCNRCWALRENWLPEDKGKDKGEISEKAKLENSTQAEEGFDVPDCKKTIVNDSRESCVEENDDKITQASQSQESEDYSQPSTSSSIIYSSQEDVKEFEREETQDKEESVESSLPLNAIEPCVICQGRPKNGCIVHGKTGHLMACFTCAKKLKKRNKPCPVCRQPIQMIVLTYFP
IMP-1 inh: IMP-1 metallo-beta-lactamase inhibitors, primary screen, biochemical, epi-absorbance readout, Pseudomonas aeruginosa enzyme; actives 0.45% (n = 290,000); inhibition, % at 5.6 µM; purified IMP-1, nitrocefin hydrolysis, epi-absorbance fluorescence;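 active = inhibition above the mean plus 3 SD of all compounds in the same screening run, cut at about 4.5% in these data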;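 note: 0% = IMP-1 with DMSO and 100% = DMSO wells lacking enzyme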
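Material – recombinant IMP-1 enzyme, purified · Amount – IMP-1 0.2 nM before substrate addition · Medium – HEPES buffer pH 7.1 with ZnSO4 and Brij 35 · Timing – 25 °C, 15 min preincubation, 25 min reaction · Measured by – plate fluorescence quenching by hydrolysis product, ex 480/em 530 nm · Read-out – percent enzyme inhibition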
VIM-2 inh: VIM-2 metallo-beta-lactamase inhibitors, primary screen, biochemical, epi-absorbance readout, Pseudomonas aeruginosa enzyme; purified VIM-2, nitrocefin hydrolysis, epi-absorbance fluorescence; inhibition, % at 5.6 µM; actives 0.89% (n = 290,000);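 active = inhibition above the mean of all tested compounds plus 3 SD, cutoff set per screening run, cut at about 7.5% in these data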;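 note: red hydrolysis product quenches plate fluorescence so inhibitors raise well fluorescence; 0% = enzyme with DMSO and 100% = DMSO without enzyme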
697 NFkB inh: inhibitors of PMA/ionomycin-induced NF-kB reporter, 697 cells, primary screen, B-cell NF-kB inhibitor project, cell-based, luminescence, uHTS | AID 435022, 2010 | actives 0.33% (n = 330,000) | 697 B-cell NF-kB luciferase reporter, 16 h | inhibition, % at 4 µM; in the data active = inhibition above about 35%
aSyn 5UTR inh: MLPCN primary screen, SNCA 5' untranslated region. actives 0.82% (n = 300,000). inhibition, % (tested at 7.5 µM). alpha-synuclein 5'UTR reporter, inhibitor activity; in the data active = inhibition above about 60%;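 note: H4 neuroglioblastoma cells stably carrying SNCA 5'UTR luciferase fusion; 0% = DMSO wells and 100% = positive control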
Jurkat NFkB inh: inhibitors of induced NF-kB luciferase reporter, primary screen, TCR NF-kB activation inhibitor project, cell-based, luminescence, uHTS; actives 0.53% (n = 330,000); inhibition, % at 4 µM; Jurkat, PMA/ionomycin-induced NF-kB luciferase reporter; AID 435003, 2010; in the data active = inhibition above about 50%
Mdm2 MdmX conf: Mdm2-MdmX complex disruptors, retested hits, confirmation, luminescence, single concentration; shares compounds with Mdm2 MdmX PPI; Mdm2-MdmX binding, luminescent assay; inhibition, % at 8 µM; actives 55% (n = 10,000); in the data active = inhibition above about 40%
Full FLuc ctr: full-length luciferase signal inhibition, confirmation, counter-screen for Mdm2/MdmX interaction inhibitor project, cell-based, single concentration, SaOS-2 | shares compounds with Mdm2 MdmX PPI | SaOS-2 full-length luciferase counterscreen, luminescence | actives 77% (n = 6,200) | inhibition, % at 8 µM;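 active = mean inhibition at 8 µM reaching about 37%, which flags the compound as non-specific, limit read from the data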;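 note: p53-null SaOS-2 cells with luciferase driven by a doxycycline-inducible promoter; compound on cells about two nights before reading with doxycycline added after day one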
Active calls of the source: *.

Results for COC(=O)[C@]1(C)N[C@H](c2ccc(-c3ccc(Cl)c(Cl)c3)c(OC)c2)[C@@H]2C(=O)N(C)C(=O)[C@@H]21 ?
Mdm2 MdmX PPI: 65*; 697 NFkB inh: -23; aSyn 5UTR inh: 11; Jurkat NFkB inh: 41; Mdm2 MdmX conf: 40*; Full FLuc ctr: 49*

Results for CC(=O)CSc1ccc(-c2nc3cc(C)c(C)cc3[nH]2)cn1 ?
Mdm2 MdmX PPI: 68*; IMP-1 inh: -1; VIM-2 inh: -2; 697 NFkB inh: -58; aSyn 5UTR inh: 121*; Jurkat NFkB inh: -17; Mdm2 MdmX conf: 67*; Full FLuc ctr: 66*

What do the screens show for `CCOc1ccccc1C1c2[nH]c3ccccc3c2C[C@H]2C(=O)N(C3CCN(Cc4ccccc4)CC3)CC(=O)N12` (some centres not stated)?
Mdm2 MdmX PPI: 62*; IMP-1 inh: -2; VIM-2 inh: -1; 697 NFkB inh: -8; aSyn 5UTR inh: 10; Jurkat NFkB inh: -5; Mdm2 MdmX conf: 51*; Full FLuc ctr: 67*

How did CCN1C(=O)/C(=C\c2nc3ccccc3c(=O)n2-c2ccccc2)c2ccccc21 do in these assays?
Mdm2 MdmX PPI: 51*; IMP-1 inh: 0; VIM-2 inh: -1; 697 NFkB inh: -19; aSyn 5UTR inh: -30; Jurkat NFkB inh: -15; Mdm2 MdmX conf: 33

How did COc1ccc2[nH]cc(C(=O)CCl)c2c1 do in these assays?
Mdm2 MdmX PPI: 95*; IMP-1 inh: -4; VIM-2 inh: -3; 697 NFkB inh: -138; aSyn 5UTR inh: 9; Jurkat NFkB inh: 21; Mdm2 MdmX conf: 100*; Full FLuc ctr: 51*

Results for CCOC(=O)C1=C(CC)Nc2ccccc2N=C1NC(=O)Nc1ccc(Cl)c(Cl)c1 ?
Mdm2 MdmX PPI: 94*; IMP-1 inh: -6; VIM-2 inh: -3; 697 NFkB inh: 2; aSyn 5UTR inh: 7; Jurkat NFkB inh: -4; Mdm2 MdmX conf: 80*; Full FLuc ctr: 39*

Results for N#CC1=C(N)Oc2n[nH]c(-c3cccs3)c2C1c1ccccc1C(=O)O (configuration not stated) ?
Mdm2 MdmX PPI: 15; IMP-1 inh: -2; VIM-2 inh: 4; 697 NFkB inh: 7; aSyn 5UTR inh: 21; Jurkat NFkB inh: -4

How did CCN(CC(=O)Nc1ccc(Br)cc1)C(=O)c1nc2nc(C)cc(C)n2n1 do in these assays?
Mdm2 MdmX PPI: -5; 697 NFkB inh: 17; Jurkat NFkB inh: 14

Results for NC(=O)C1CCN(C(=O)CCC(=O)c2ccc(F)cc2)CC1 ?
Mdm2 MdmX PPI: 17; IMP-1 inh: 0; VIM-2 inh: 0; 697 NFkB inh: -7; aSyn 5UTR inh: -3; Jurkat NFkB inh: 16

Results for CN(C)CCOC(=O)NC12CC3CC(CC(C3)C1)C2 ?
Mdm2 MdmX PPI: 5; IMP-1 inh: -2; VIM-2 inh: 0; 697 NFkB inh: 11; aSyn 5UTR inh: -4; Jurkat NFkB inh: -21

Source: PubChem (several laboratories)
